# Tests used:
# [1] = biological target: T1, Peroxisome proliferator-activated receptor gamma (Homo sapiens, UniProt P37231); test: Inverse agonist activity at His6-tagged PPARgamma LBD (unknown origin) assessed as inhibition of rosiglitazone-induced N-terminal biotinylated co-activator SRC1 box2 peptide recruitment measured after 30 mins by TR-FRET assay
# T1 sequence (P37231 whole entry): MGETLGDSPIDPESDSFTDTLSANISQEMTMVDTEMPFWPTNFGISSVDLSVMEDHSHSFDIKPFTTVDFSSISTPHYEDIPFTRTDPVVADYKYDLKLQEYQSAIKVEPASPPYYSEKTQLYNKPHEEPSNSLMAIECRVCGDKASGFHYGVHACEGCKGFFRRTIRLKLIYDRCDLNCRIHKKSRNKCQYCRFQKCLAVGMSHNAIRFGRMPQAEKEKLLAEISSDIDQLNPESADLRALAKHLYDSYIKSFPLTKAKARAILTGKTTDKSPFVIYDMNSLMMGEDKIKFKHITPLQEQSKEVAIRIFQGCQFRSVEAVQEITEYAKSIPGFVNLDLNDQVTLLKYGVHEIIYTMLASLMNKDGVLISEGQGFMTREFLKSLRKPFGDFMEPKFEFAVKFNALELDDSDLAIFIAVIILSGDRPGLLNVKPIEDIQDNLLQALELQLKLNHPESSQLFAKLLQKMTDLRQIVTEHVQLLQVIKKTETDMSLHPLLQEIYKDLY
# In short: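 His6-PPARγ-LBD at 100 nM with 100 nM N-terminal biotinylated SRC-1 box2 peptide in 10 mM HEPES, 150 mM NaCl, 5 mM DTT, 0.1% BSA, 0.1 mM CHAPS, pH 7.5, with 1 μM rosiglitazone. Tb anti-His donor, D2-streptavidin acceptor. Compounds in DMSO, 2× dilution series, 2% DMSO final. 30 min at room temperature. IC50 from sigmoidal fit of FRET ratio. Triplicate.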
# [2] = biological target: T2, Nuclear receptor ROR-gamma (Homo sapiens, UniProt P51449); test: (§1) Inverse agonist activity at human N-terminal His6-tagged RORgammat LBD (265 to 518 residues) expressed in Escherichia coli BL21 (DE3) assessed as inhibition of N-terminal biotinylated co-activator SRC1 box2 peptide recruitment measured after 30 mins by TR-FRET assay
# T2 sequence (P51449 whole entry): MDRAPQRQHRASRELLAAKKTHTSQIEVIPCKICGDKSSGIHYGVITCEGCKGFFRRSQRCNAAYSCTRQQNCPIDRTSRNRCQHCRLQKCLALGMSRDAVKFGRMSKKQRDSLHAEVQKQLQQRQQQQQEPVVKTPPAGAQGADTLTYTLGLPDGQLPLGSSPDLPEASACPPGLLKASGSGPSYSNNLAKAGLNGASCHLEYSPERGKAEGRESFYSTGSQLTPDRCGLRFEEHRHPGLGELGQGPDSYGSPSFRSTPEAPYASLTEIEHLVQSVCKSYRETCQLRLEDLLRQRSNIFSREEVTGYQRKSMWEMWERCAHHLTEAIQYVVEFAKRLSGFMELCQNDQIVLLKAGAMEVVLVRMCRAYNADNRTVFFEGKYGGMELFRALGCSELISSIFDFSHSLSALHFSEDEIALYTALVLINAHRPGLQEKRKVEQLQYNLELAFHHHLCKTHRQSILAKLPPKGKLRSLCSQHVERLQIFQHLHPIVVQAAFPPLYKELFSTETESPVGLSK
# [3] = biological target: T3, Nuclear receptor ROR-gamma (Homo sapiens) (UniProt P51449); test: as §1
# T3 sequence (whole entry): T2 sequence (P51449 whole entry)
# [4] = Chemical stability of the compound in pH 7.4 aqueous buffer assessed as parent compound remaining at 2 uM measured after 24 hrs by LC-MS analysis; assay type: physicochemical; conditions: read-out: Stability
# In short: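 Compound at 2 μM final in aqueous buffer pH 7.4, sampled at 1, 7 and 24 h; LC–MS quantitation of each aliquot, % remaining expressed relative to the zero time point.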
# [5] = Kinetic solubility of the compound in pH 7.4 aqueous buffer at 500 uM measured after 90 mins by spectrophotometric method; assay type: physicochemical; conditions: read-out: Kinetic_solubility
# [6] = Permeability of the compound at 500 uM after 20 hrs by PAMPA; assay type: ADME
# In short: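 Donor compartment starts at 500 μM compound; after 20 h incubation, receiver-well absorbance read by spectrophotometry; permeation normalized to flux across a blank filter.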
# [7] = Stability in human liver microsomes assessed as parent compound remaining at 5 uM measured after 1 hr in presence of metabolic phase 2 cofactors UDPGA by LC-MS analysis; assay type: ADME, Microsome; conditions: read-out: Stability
# In short: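 Glucuronidation conditions: 5 μM compound with liver microsomes supplemented with UDPGA, 1 h at 37 °C; % remaining determined by LC–MS.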
# [8] = Stability of the compound in plasma (unknown origin) assessed as parent compound remaining at 5 uM measured after 1 hr by LC-MS analysis; assay type: ADME, cell-free; conditions: read-out: Stability
# In short: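 5 μM compound incubated in 100% plasma for 1 h at 37 °C; % remaining by LC–MS.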
# [9] = Protein binding in plasma (unknown origin) at 5 uM measured after 6 hrs by LC-MS based equilibrium dialysis analysis; assay type: ADME, cell-free; conditions: read-out: PPB (converted)
# In short: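 Equilibrium dialysis: plasma incubated with 5 μM compound for 6 h at 37 °C, final compound concentrations determined by LC–MS.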
# [10] = biological target: T2, Nuclear receptor ROR-gamma; test: as §1, with “Competitive inverse” for “Inverse”, “mins in absence of RORgamma agonist cholesterol” for “mins”
# [11] = biological target: T2, Nuclear receptor ROR-gamma; test: as §1, with “Competitive inverse” for “Inverse”, “mins in presence of 0.25 uM RORgamma agonist cholesterol” for “mins”
# [12] = biological target: T2, Nuclear receptor ROR-gamma; test: as §1, with “Competitive inverse” for “Inverse”, “mins in presence of 1 uM RORgamma agonist cholesterol” for “mins”
# [13] = Intrinsic clearance in human liver microsomes at 3 uM measured up to 90 mins in presence of metabolic phase 1 cofactors by LC-MS analysis; assay type: ADME, Microsome; conditions: 1.5 h
compound,measurement,setting,value
O=C(O)c1ccc(NCc2c(-c3c(Cl)cccc3C(F)(F)F)noc2-c2ccccc2)cc1,IC50,[1],78.6 µM
O=C(O)Cc1ccc(NC(=O)c2c(-c3c(Cl)cccc3C(F)(F)F)noc2-c2ccccc2)cc1,IC50,[2],> 100 µM
O=C(O)c1c(-c2c(Cl)cccc2C(F)(F)F)noc1-c1ccccc1,IC50,[2],> 100 µM
O=C(O)c1ccc(NCc2c(-c3c(Cl)cccc3C(F)(F)F)noc2-c2cccc3ccccc23)cc1,IC50,[2],> 100 µM
same,IC50,[1],> 100 µM
O=C(O)c1ccc(NC(=O)c2c(-c3c(Cl)cccc3C(F)(F)F)noc2-c2ccccc2)cc1,inhibition,[3],Dose-dependent effect
same,"remaining at 24 h, 2 µM",[4],95.4%
same,"solubility kinetic at 1.5 h, 500 µM",[5],490 µM
same,permeability,[6],60.1%
same,"remaining at 1 h, 5 µM",[7],100%
same,"remaining at 1 h, 5 µM",[8],99.9%
same,"fraction unbound at 6 h, 5 µM",[9],0.022
CC(C)(C)OC(=O)c1ccc(NC(=O)c2c(-c3c(Cl)cccc3C(F)(F)F)noc2-c2ccccc2)cc1,IC50,[2],> 100 µM
O=C(O)c1ccc(NCc2c(-c3c(Cl)cccc3C(F)(F)F)noc2-c2cccc(O)c2)cc1,IC50,[1],> 100 µM
O=C(O)c1ccc(NCc2c(-c3c(Cl)cccc3C(F)(F)F)noc2-c2cccs2)cc1,IC50,[2],1.75 µM
same,IC50,[1],> 100 µM
Cc1onc(-c2c(Cl)cccc2C(F)(F)F)c1C(=O)Nc1ccc(C(=O)O)cc1,inhibition,[3],Dose-dependent effect
same,IC50,[2],> 100 µM
C[C@H]1O[C@@H](O[C@H]2[C@@H](O)C[C@H](O[C@H]3[C@@H](O)C[C@H](O[C@H]4CC[C@@]5(C)[C@H](CC[C@@H]6[C@@H]5C[C@@H](O)[C@]5(C)[C@@H](C7=CC(=O)OC7)CC[C@]65O)C4)O[C@@H]3C)O[C@@H]2C)C[C@H](O)[C@@H]1O [DIGOXIN],IC50,[10],7.01 µM
same,IC50,[11],33.6 µM
same,IC50,[12],85.4 µM
O=C(O)c1ccc(C(=O)Nc2c(-c3c(Cl)cccc3C(F)(F)F)noc2-c2ccccc2)cc1,IC50,[2],> 100 µM
O=C(O)c1ccc(NCc2c(-c3c(Cl)cccc3C(F)(F)F)noc2-c2cc[nH]c2)cc1,"remaining at 24 h, 2 µM",[4],95.3%
same,"solubility kinetic at 1.5 h, 500 µM",[5],411 µM
same,permeability,[6],33.6%
same,CLH,[13],20.7 µL/min/mg
same,"remaining at 1 h, 5 µM",[7],69.8%
same,"remaining at 1 h, 5 µM",[8],85.9%
same,"fraction unbound at 6 h, 5 µM",[9],0.001
O=C(O)c1ccc(-c2nn(C(=O)c3c(Cl)cccc3C(F)(F)F)c3ccccc23)cc1,"remaining at 24 h, 2 µM",[4],81%
same,"solubility kinetic at 1.5 h, 500 µM",[5],390 µM
same,permeability,[6],23.7%
same,"remaining at 1 h, 5 µM",[7],47.1%
same,"remaining at 1 h, 5 µM",[8],100%
same,"fraction unbound at 6 h, 5 µM",[9],0.001
O=C(O)c1ccc(NCc2c(-c3c(Cl)cccc3C(F)(F)F)noc2-c2ccco2)cc1,IC50,[1],> 100 µM
same,"remaining at 24 h, 2 µM",[4],100%
same,"solubility kinetic at 1.5 h, 500 µM",[5],392 µM
same,permeability,[6],50.4%
same,CLH,[13],43.2 µL/min/mg
same,"remaining at 1 h, 5 µM",[7],92.8%
same,"remaining at 1 h, 5 µM",[8],86.5%

# Reference: ChEMBL document CHEMBL4376852, “Ligand-Based Design of Allosteric Retinoic Acid Receptor-Related Orphan Receptor γt (RORγt) Inverse Agonists” (J Med Chem, 2020)
